Experimental data gathered from unrelated publications.
Compare with care: the assays were run in different laboratories.

CCOC(=O)c1c(NC(=O)CNC(C)C)sc2c1CCCCC2 — Cmax (male mouse, brain; intraperitoneal, 100 mg/kg, single dose): 15800 ng/g
N=C(N)NCCC[C@H](NC(=O)[C@H](Cc1ccccc1)NC(=O)[C@H](CCC(N)=O)NC(=O)OCc1ccccc1)C(=O)c1nccs1 — Cmax (female C57BL/6 mouse, plasma; intravenous, 5 mg/kg): 3460 ng/mL
CC(C)=CCC[C@](C)(O[C@@H]1O[C@H](CO)[C@@H](O)[C@H](O)[C@H]1O)[C@H]1CC[C@]2(C)[C@@H]1[C@H](O)C[C@@H]1[C@@]3(C)CC[C@H](O)C(C)(C)[C@@H]3CC[C@]12C — Cmax (mouse, plasma; oral, 10 mg/kg): 107 ng/mL
O=C1CCC(N2Cc3c(ccc4c3OCC43CCN(Cc4ccccc4)CC3)C2=O)C(=O)N1 (centres unmarked) — Cmax (male CD-1 mouse, plasma; intravenous, 1 mg/kg): 299 ng/mL
COc1cc(C(=O)c2nc(-c3cccc4[nH]ccc34)c[nH]2)cc(OC)c1OC — Cmax (male CD-1 mouse, plasma; intraperitoneal, 15 mg/kg): 1870 ng/mL
Cc1[nH]c(C)c(S(=O)(=O)Nc2ccc(S(F)(F)(F)(F)F)cc2)c1C(=O)N1CCC(F)(F)C1 — Cmax (mouse, plasma; intraperitoneal, 40 mg/kg): 31 µM
C[C@@H](O)[C@@H]1NC(=O)CNC(=O)[C@H](Cc2c[nH]cn2)NC(=O)[C@H](Cc2c[nH]c3ccccc23)NC(=O)[C@H](CC(N)=O)NC(=O)CNC(=O)C[C@@H](C(=O)N[C@@H](Cc2c[nH]c3ccccc23)C(=O)N[C@@H](Cc2ccccc2)C(=O)N[C@@H](Cc2ccccc2)C(=O)N[C@@H](CC(N)=O)C(=O)N[C@@H](Cc2ccc(O)cc2)C(=O)N[C@@H](Cc2ccc(O)cc2)C(=O)N[C@@H](Cc2c[nH]c3ccccc23)C(=O)O)NC(=O)[C@@H]2CCCN2C(=O)[C@H](CO)NC1=O — Cmax (mouse, plasma; intravenous, 3 mg/kg): 11400 ng/mL
CC(C)[C@]12O[C@H]1[C@@H]1O[C@]13[C@]1(O[C@H]1C[C@H]1C4=C(CC[C@@]13C)C(=O)OC4)[C@@H]2O — Cmax (SCID mouse, plasma; intravenous, 0.6 mg/kg): 1290 ng/mL
